The values below come from ChEMBL document CHEMBL1140683, “N-4-Pyrimidinyl-1H-indazol-4-amine inhibitors of Lck: indazoles as phenol isosteres with improved pharmacokinetics” (Bioorg Med Chem Lett, 2007).

Data set [1] has as its target Proto-oncogene tyrosine-protein kinase LCK (Mus musculus, UniProt P06240). Nature of the data set: Inhibition of murine Lck by TR-FRET assay. In general terms: Time-resolved FRET reads energy transfer from a long-lived donor to a nearby acceptor.
For data set [2], the target named is Tyrosine-protein kinase BTK (Homo sapiens, UniProt Q06187). Nature of the data set: Inhibition of Btk.
Data set [3] addresses Tyrosine-protein kinase Lyn (Homo sapiens, UniProt P07948). Nature of the data set: Inhibition of Lyn.
Data set [4] addresses T1, Tyrosine-protein kinase TXK (Homo sapiens, UniProt P42681).
T1 sequence (P42681 whole entry): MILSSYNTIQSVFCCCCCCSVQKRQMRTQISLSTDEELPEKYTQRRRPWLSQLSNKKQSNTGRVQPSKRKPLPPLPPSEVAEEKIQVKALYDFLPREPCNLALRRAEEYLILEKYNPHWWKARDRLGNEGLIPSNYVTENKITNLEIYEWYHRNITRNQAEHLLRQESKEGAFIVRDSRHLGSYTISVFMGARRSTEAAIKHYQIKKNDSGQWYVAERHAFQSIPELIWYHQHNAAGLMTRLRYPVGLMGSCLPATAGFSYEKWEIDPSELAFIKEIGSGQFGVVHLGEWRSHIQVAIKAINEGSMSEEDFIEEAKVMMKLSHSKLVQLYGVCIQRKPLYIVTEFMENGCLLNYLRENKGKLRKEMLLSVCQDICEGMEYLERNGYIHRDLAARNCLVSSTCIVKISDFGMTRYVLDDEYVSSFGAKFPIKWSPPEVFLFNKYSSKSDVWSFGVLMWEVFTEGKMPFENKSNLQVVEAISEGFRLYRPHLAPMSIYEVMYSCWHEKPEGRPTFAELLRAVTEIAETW
Nature of the data set: Inhibition of Txk.

The target of data set [5] is Tyrosine-protein kinase SYK (Homo sapiens, UniProt P43405).
In data set [6] the target is Tyrosine-protein kinase Lck (Homo sapiens, UniProt P06239). Nature of the data set: Inhibition of human Lck by TR-FRET assay.
A short description of data set [7]: Plasma clearance in BALB/c mouse at 1 mg/kg, iv. The data set is classed as ADME, organism-based. Further details: dose 1 mg/kg, route intravenous. The method, boiled down: (§1)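 Blood sampled over 8 h. Plasma protein-precipitated with acetonitrile, dried under nitrogen, reconstituted in 10:90 acetonitrile:water. Quantified by LC-MS/MS on an ODS3 column with a 0.1% formic acid water/acetonitrile gradient.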

The nature of data set [8]: Volume of distribution at steady state in BALB/c mouse at 1 mg/kg, iv. The data set is classed as ADME, organism-based. Further details: dose 1 mg/kg, route intravenous. The conditions noted are these: in vivo, read-out: Vdss. The method, boiled down:
as §1

A short description of data set [9]: Half life in BALB/c mouse at 1 mg/kg, iv. It counts as ADME, organism-based. Further details: dose 1 mg/kg, route intravenous. The following applies: in vivo. An outline of the steps: as §1
Data set [10] in a line: AUC (0 to t) in BALB/c mouse at 1 mg/kg, iv. The data set is classed as ADME, organism-based. Further details: dose 1 mg/kg, route intravenous. The following applies: plasma. The method, boiled down:
as §1

Data set [11] in a line: AUC (0 to t) in BALB/c mouse at 1 mg/kg, po. It counts as ADME, organism-based. Also noted: dose 1 mg/kg, route oral. The conditions noted are these: plasma. The method, boiled down:
as §1

The nature of data set [12]: Oral bioavailability in BALB/c mouse at 1 mg/kg, po. The conditions noted are these: in vivo. It counts as ADME, organism-based. An outline of the steps: as §1
Data set [13] in a line: Plasma clearance in BALB/c mouse at 2.5 mg/kg, iv. Further details: dose 2.5 mg/kg, route intravenous. It counts as ADME, organism-based. An outline of the steps: as §1
Data set [14] can be described thus: Volume of distribution at steady state in BALB/c mouse at 2.5 mg/kg, iv. It counts as ADME, organism-based. Also noted: dose 2.5 mg/kg, route intravenous. The conditions noted are these: in vivo, read-out: Vdss. The method, boiled down: as §1
Data set [15] can be described thus: Half life in BALB/c mouse at 2.5 mg/kg, iv. The conditions noted are these: in vivo. Further details: dose 2.5 mg/kg, route intravenous. It counts as ADME, organism-based. An outline of the steps:
as §1

A short description of data set [16]: AUC (0 to t) in BALB/c mouse at 2.5 mg/kg, iv. The data set is classed as ADME, organism-based. Also noted: dose 2.5 mg/kg, route intravenous. The following applies: plasma. An outline of the steps: as §1
Data set [17] in a line: AUC (0 to t) in BALB/c mouse at 10 mg/kg, po. Further details: dose 10 mg/kg, route oral. The conditions noted are these: plasma. The data set is classed as ADME, organism-based. The method, boiled down: as §1
The nature of data set [18]: Oral bioavailability in BALB/c mouse at 10 mg/kg, po. The data set is classed as ADME, organism-based. The conditions noted are these: in vivo. An outline of the steps: as §1

Chain of Proto-oncogene tyrosine-protein kinase LCK (P06240 whole entry): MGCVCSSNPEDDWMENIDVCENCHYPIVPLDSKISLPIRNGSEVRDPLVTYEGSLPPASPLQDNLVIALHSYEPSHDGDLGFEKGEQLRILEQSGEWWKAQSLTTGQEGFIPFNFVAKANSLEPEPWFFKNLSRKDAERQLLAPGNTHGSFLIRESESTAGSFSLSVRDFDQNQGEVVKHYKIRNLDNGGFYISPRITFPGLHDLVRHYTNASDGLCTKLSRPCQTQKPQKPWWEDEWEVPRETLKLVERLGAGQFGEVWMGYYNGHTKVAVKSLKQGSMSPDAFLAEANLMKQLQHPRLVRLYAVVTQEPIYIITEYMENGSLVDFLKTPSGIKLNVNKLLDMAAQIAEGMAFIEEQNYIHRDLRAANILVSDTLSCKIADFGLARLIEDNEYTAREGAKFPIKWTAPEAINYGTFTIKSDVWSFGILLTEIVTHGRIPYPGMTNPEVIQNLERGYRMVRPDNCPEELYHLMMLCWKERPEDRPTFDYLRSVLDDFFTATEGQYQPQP
Chain of Tyrosine-protein kinase BTK (Q06187 whole entry): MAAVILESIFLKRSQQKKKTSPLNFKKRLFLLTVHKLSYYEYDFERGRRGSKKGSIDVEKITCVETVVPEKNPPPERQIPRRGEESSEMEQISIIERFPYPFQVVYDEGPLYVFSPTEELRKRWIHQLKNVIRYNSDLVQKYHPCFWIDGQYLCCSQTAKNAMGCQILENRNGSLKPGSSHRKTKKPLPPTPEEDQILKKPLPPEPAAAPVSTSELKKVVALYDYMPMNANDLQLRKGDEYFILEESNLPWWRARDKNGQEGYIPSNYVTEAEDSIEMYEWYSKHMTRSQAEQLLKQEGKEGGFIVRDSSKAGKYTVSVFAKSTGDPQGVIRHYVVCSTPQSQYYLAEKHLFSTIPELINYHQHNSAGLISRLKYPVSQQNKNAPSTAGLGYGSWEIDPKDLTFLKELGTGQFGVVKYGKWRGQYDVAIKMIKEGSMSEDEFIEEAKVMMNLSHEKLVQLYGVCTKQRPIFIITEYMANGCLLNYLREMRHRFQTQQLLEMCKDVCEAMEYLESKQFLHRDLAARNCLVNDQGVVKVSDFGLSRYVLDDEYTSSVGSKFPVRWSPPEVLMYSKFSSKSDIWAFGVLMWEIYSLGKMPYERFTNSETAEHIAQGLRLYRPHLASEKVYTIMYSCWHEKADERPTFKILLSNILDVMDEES
Chain of Tyrosine-protein kinase Lyn (P07948 whole entry): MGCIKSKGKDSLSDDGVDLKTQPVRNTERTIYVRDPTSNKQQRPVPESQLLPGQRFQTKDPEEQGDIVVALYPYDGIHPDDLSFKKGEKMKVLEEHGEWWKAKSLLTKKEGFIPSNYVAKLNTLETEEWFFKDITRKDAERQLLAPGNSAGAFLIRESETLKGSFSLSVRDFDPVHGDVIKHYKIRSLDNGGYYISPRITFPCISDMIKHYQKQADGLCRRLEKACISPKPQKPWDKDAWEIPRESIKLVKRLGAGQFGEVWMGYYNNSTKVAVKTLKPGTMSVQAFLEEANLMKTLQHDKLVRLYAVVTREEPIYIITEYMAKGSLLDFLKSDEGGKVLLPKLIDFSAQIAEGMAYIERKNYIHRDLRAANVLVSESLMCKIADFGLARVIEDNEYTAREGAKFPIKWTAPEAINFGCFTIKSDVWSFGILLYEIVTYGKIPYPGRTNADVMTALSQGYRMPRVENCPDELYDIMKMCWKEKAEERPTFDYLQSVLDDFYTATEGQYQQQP
Chain of Tyrosine-protein kinase Lck (P06239 whole entry): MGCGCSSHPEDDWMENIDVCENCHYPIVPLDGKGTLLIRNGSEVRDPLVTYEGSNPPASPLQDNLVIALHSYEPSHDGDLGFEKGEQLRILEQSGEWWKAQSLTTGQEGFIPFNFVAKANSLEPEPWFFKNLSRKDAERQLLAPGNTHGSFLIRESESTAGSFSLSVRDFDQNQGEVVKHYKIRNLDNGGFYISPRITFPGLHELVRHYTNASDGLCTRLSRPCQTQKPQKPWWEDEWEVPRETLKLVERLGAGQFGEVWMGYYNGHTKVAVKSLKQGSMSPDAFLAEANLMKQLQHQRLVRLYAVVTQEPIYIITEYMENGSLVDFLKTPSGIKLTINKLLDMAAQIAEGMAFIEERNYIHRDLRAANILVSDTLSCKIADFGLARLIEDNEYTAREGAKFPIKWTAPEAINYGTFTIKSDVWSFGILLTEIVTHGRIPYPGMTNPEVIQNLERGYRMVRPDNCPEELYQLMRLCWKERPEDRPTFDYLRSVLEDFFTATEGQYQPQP

Turning to `Cc1ccccc1Nc1ccnc(Nc2cccc(C(N)=O)c2)n1`, inhibition in data set [1] was half-maximal at 89 nM (IC50). In other words, the double-digit nanomolar range.
Still for that read-out and setting: for `Cn1cnc2cc(Nc3ccnc(Nc4cccc(C(N)=O)c4)n3)ccc21` the value was 1800 nM.
The same measure, in the same setting: for `Cn1ncc2c(Nc3ccnc(Nc4cccc(C(N)=O)c4)n3)cccc21` the value was 1600 nM; for `Cc1nc2c(Nc3ccnc(Nc4cccc(C(N)=O)c4)n3)cccc2[nH]1`, 5600 nM; for `Cc1cc(Nc2ccnc(Nc3cccc(C(N)=O)c3)n2)c2cn[nH]c2c1`, 520 nM.
The same measure, in the same setting: to `Cc1ccc(N)cc1Nc1ccnc(Nc2cccc(C(N)=O)c2)n1` belongs 97 nM.
With `NC(=O)c1cccc(Nc2nccc(Nc3ccc4[nH]ncc4c3)n2)c1`, the IC50 in [1] is 3000 nM. This IC50 is about 31-fold higher than that of the compound before.
On the same count and under the same terms, for `Cc1ccc(F)cc1Nc1ccnc(Nc2cccc(C(N)=O)c2)n1` the value was 270 nM.
In the case of `NS(=O)(=O)c1cccc(Nc2nccc(Nc3cccc4[nH]ncc34)n2)c1`, in data set [1], the IC50 is 33 nM.
Still for that read-out and setting: for `Cn1ncc2ccc(Nc3ccnc(Nc4cccc(C(N)=O)c4)n3)cc21` the value was 8200 nM; for `Cc1cccc(O)c1Nc1ccnc(Nc2cccc(C(N)=O)c2)n1`, 100 nM.
For `CC(=O)N(C)c1cccc(Nc2ccnc(Nc3cccc(C(N)=O)c3)n2)c1`, half-maximal inhibition in data set [1] (IC50) was put at 1800 nM.
The same measure, in the same setting: to `NC(=O)c1cccc(Nc2nccc(Nc3cccc4[nH]ncc34)n2)c1` [GW782612X] belongs 100 nM; to `Cc1ccc(C(=O)N(C)C)cc1Nc1ccnc(Nc2cccc(C(N)=O)c2)n1`, 9300 nM.
The same measure, in the same setting: for `NC(=O)c1cccc(Nc2nccc(Nc3cccc(F)c3)n2)c1` the value was 3300 nM.
Same read-out and setting: for `Cc1ccc(C(N)=O)cc1Nc1ccnc(Nc2cccc(C(N)=O)c2)n1` the value was 1300 nM; for `NC(=O)c1cccc(Nc2nccc(Nc3ccc4nn[nH]c4c3)n2)c1`, 4400 nM; for `NC(=O)c1cccc(Nc2nccc(Nc3ccc(F)cc3F)n2)c1`, 1100 nM.
Turning to `Cc1ccc2[nH]ncc2c1Nc1ccnc(Nc2cccc(C(N)=O)c2)n1`, the IC50 in data set [1] was determined as 12 nM; in [2] it was 97 nM; in data set [3], 40 nM; in [4], 28 nM; in data set [5], 220 nM.
Compound `Cc1ccc(NS(C)(=O)=O)cc1Nc1ccnc(Nc2cccc(C(N)=O)c2)n1` registered an IC50 in data set [1] of 7700 nM.
The same measure, in the same setting: for `Cc1ccc2c(cnn2C)c1Nc1ccnc(Nc2cccc(C(N)=O)c2)n1` the value was 2800 nM.
The same measure, in the same setting: to `COc1ccc(C)c(Nc2ccnc(Nc3cccc(S(N)(=O)=O)c3)n2)c1` belongs 54 nM; to `NC(=O)c1cccc(Nc2nccc(Nc3cccc4cn[nH]c34)n2)c1`, 1400 nM.
Still for that read-out and setting: to `COc1cccc(Nc2ccnc(Nc3cccc(C(N)=O)c3)n2)c1` belongs 2700 nM; to `NC(=O)c1cccc(Nc2nccc(Nc3cccc4ncccc34)n2)c1`, 560 nM.
For the compound `Cc1ccc(O)cc1Nc1ccnc(Nc2cccc(C(N)=O)c2)n1`, the IC50 in [6] is 14 nM; in data set [1], 13 nM; in [2], 9 nM; in data set [3], 3 nM; in data set [4] it was 2 nM.
Turning to `Cc1cc(O)cc(Nc2ccnc(Nc3cccc(C(N)=O)c3)n2)c1`, half-maximal inhibition in data set [1] (IC50) required 73 nM.
On the same count and under the same terms, for `Cc1ccc(CN)cc1Nc1ccnc(Nc2cccc(C(N)=O)c2)n1` the value was 3400 nM; for `Cn1cnc2ccc(Nc3ccnc(Nc4cccc(C(N)=O)c4)n3)cc21`, 16000 nM.
The same measure, in the same setting: to `Cc1cc(O)ccc1Nc1ccnc(Nc2cccc(C(N)=O)c2)n1` belongs 40 nM.
Still for that read-out and setting: to `COc1ccc(C)c(Nc2ccnc(Nc3cccc(C(N)=O)c3)n2)c1` belongs 86 nM.
`Cc1ccc2[nH]ncc2c1Nc1ccnc(Nc2cccc(S(N)(=O)=O)c2)n1`: the concentration for half-maximal inhibition (IC50) in data set [1] came out at 19 nM; in data set [2], 69 nM; in data set [3], 430 nM; in data set [4] it was 220 nM; in data set [5], 620 nM. For the same compound, in [7], the clearance is 22.4 mL/min/kg. Also, in data set [8], the Vd stood at 0.7 L/kg. The half-life in data set [9] is 31.8 min. The AUC(0-t) stood at 743 ng·h/mL in [10] and 190 ng·h/mL in [11]. The bioavailability in data set [12] turned out to be 25%.
`Cc1ccc(Nc2ccnc(Nc3cccc(C(N)=O)c3)n2)cc1O`: the concentration for half-maximal inhibition (IC50) in data set [1] came out at 190 nM.
The same measure, in the same setting: to `CC(C)c1ccc(O)cc1Nc1ccnc(Nc2cccc(C(N)=O)c2)n1` belongs 880 nM.
The same measure, in the same setting: to `Cc1ccc(Cl)cc1Nc1ccnc(Nc2cccc(C(N)=O)c2)n1` belongs 380 nM; to `NC(=O)c1cccc(Nc2nccc(Nc3cc(O)ccc3Br)n2)c1`, 41 nM.
Still for that read-out and setting: to `Cc1ccc(Nc2ccnc(Nc3cccc(C(N)=O)c3)n2)c2cn[nH]c12` belongs 55 nM.
`NS(=O)(=O)c1cccc(Nc2nccc(Nc3ccc(F)cc3F)n2)c1` returned an IC50 in data set [1] of 350 nM.
`Cc1ccc(O)cc1Nc1ccnc(Nc2cccc(S(N)(=O)=O)c2)n1`: the 50% inhibitory concentration (IC50) in [1] was 8.5 nM; in data set [3], 1 nM; in [4], 0.4 nM; in data set [5] it was 4 nM. This compound came in with a clearance in data set [13] of 65.5 mL/min/kg. The Vd in [14] is 0.3 L/kg. The same compound gave a half-life in [15] of 7.2 min. Moreover, the area under the curve AUC(0-t) came out at 635 ng·h/mL in [16] and 2 ng·h/mL in [17]. This compound also showed a bioavailability in [18] of less than 1%.
Compound `NC(=O)c1cccc(Nc2nccc(Nc3cccc4nn[nH]c34)n2)c1` registered a 50% inhibitory concentration (IC50) in [1] of 490 nM.
The same measure, in the same setting: to `NC(=O)c1cccc(Nc2nccc(Nc3ccc4ncsc4c3)n2)c1` belongs 3000 nM; to `NC(=O)c1cccc(Nc2nccc(Nc3cccc(O)c3)n2)c1`, 130 nM.

For orientation: IC50 means the point on the concentration scale where inhibition reaches its midpoint. One may read the clearance as the volume of plasma or blood freed of the substance per unit of time. As a reminder, the half-life is how long it takes for the measured level to halve. Lower therefore signals rapid decline. Usually AUC(0-t) stands for exposure summed from dosing to a finite time, without extrapolation to infinity. A high value points to more exposure. As usually defined, the bioavailability is dose-corrected exposure relative to a reference, in per cent. Low values mean little systemic uptake, high ones much systemic uptake.
